Assay [1] has as its target T1, Alpha-1B adrenergic receptor (Rattus norvegicus) (UniProt P15823).
T1 sequence (whole entry): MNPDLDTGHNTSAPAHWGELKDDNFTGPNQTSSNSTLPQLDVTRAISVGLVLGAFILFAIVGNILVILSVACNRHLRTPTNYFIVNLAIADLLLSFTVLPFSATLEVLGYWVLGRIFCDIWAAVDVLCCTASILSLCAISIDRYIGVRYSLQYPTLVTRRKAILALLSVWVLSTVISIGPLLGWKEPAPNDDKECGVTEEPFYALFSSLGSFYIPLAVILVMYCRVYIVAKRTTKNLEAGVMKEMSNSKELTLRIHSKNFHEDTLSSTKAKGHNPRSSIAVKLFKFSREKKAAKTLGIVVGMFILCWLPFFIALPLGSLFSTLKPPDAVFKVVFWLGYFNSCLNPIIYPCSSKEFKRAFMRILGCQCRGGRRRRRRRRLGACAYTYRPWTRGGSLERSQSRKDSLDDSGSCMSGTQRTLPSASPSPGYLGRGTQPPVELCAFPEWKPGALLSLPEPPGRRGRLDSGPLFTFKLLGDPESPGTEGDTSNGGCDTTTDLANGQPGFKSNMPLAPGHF
Description: Antagonism of Alpha-1B adrenergic receptor subtype (-)-phenylephrine-induced contraction of rat spleen. It counts as functional, tissue-based. The method, boiled down: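 Rat spleen, isometric cumulative (–)-phenylephrine curves at 30-min intervals; first discarded, second taken as control. Antagonist was equilibrated 30 min before the next curve.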

Another assay concerns the target D(2) dopamine receptor (Rattus norvegicus, UniProt P61169). The experiment in a line: Displacement of [3H]spiperone from rat brain Dopamine receptor D2. The gist of the method: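 Striata from male Sprague–Dawley rats homogenized in Tris-HCl pH 7.4. Buffer held 10 μM pargiline, 0.1% ascorbic acid, 120 mM NaCl, 5 mM KCl, 2 mM CaCl2, 1 mM MgCl2. Incubated with 0.2–0.6 nM [3H]spiperone for 15 min at 37 °C. Nonspecific binding defined with 1 μM (+)-butaclamol. Filtration, scintillation counting. Ki by Cheng–Prusoff.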
(In a radioligand displacement assay an active substance lowers the binding of a labelled ligand.)

In assay [2] the target is Serotonin 2 (5-HT2) receptor (Rattus norvegicus, UniProt P30994+P08909+P14842). The experiment in a line: Displacement of [3H]ketanserin from rat brain 5-hydroxytryptamine 2 receptor. The method, boiled down:
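Rat cerebral cortex membranes (male Sprague–Dawley) in Tris-HCl pH 7.4 with 10 μM pargiline and 0.1% ascorbic acid were incubated 20 min at 37 °C with 0.7–1.3 nM [3H]ketanserin (5-HT2A). Nonspecific binding was defined by 2 μM ketanserin. Bound label was counted after filtration, and Ki was derived by Cheng–Prusoff.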

Assay [3] addresses T2, Adrenergic receptor alpha-2 (Rattus norvegicus, UniProt P22086+P19328+P22909).
T2 sequence (P22086 whole entry): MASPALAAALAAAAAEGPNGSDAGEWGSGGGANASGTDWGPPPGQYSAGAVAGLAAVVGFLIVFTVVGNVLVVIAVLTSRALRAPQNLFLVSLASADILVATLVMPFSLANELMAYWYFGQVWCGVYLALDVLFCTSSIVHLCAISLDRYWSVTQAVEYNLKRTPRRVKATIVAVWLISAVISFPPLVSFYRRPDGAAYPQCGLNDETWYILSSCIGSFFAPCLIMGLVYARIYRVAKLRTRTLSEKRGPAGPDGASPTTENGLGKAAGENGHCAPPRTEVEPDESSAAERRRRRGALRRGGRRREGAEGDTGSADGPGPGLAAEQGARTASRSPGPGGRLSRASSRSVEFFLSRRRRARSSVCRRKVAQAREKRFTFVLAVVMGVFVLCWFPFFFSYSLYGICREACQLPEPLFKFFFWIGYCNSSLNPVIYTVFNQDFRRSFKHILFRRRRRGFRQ
T2 sequence (P19328 whole entry): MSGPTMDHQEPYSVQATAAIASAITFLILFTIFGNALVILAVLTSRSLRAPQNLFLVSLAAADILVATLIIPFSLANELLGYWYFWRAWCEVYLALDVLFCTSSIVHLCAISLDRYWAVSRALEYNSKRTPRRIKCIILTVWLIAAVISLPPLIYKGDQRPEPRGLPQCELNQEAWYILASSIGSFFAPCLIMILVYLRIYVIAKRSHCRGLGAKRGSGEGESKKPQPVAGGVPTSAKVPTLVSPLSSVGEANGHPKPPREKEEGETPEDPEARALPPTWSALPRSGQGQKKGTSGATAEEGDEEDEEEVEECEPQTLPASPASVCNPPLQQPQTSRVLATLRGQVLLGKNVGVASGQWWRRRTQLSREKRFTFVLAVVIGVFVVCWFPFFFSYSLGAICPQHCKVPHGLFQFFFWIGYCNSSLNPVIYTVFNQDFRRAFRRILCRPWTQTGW
T2 sequence (P22909 whole entry): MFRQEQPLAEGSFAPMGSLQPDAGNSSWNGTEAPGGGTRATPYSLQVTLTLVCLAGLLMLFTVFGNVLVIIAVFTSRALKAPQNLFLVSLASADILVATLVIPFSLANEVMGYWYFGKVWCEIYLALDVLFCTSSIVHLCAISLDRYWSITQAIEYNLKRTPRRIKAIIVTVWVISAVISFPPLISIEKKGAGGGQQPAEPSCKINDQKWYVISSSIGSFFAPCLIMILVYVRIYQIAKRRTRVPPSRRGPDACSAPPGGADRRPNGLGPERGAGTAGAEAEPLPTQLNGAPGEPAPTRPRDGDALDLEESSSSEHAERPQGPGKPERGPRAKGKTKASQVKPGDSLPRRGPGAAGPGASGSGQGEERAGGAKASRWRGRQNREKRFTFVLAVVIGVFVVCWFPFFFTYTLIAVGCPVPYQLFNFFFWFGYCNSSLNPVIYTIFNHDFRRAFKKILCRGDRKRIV
Description: Displacement of [3H]rauwolscine from rat brain Alpha-2 adrenergic receptor. The method, boiled down:
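Rat cerebral cortex membranes (male Sprague–Dawley) were washed in Tris-HCl pH 7.4 and resuspended with 10 μM pargiline and 0.1% ascorbic acid. They were incubated 30 min at 25 °C with 0.5–1.5 nM [3H]rauwolscine. Nonspecific binding was taken with 10 μM phentolamine. Filtration and scintillation counting followed, and Ki was obtained by Cheng–Prusoff.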

In assay [4] the target is T3, 5-hydroxytryptamine receptor 1A (Homo sapiens) (UniProt P08908).
T3 sequence (whole entry): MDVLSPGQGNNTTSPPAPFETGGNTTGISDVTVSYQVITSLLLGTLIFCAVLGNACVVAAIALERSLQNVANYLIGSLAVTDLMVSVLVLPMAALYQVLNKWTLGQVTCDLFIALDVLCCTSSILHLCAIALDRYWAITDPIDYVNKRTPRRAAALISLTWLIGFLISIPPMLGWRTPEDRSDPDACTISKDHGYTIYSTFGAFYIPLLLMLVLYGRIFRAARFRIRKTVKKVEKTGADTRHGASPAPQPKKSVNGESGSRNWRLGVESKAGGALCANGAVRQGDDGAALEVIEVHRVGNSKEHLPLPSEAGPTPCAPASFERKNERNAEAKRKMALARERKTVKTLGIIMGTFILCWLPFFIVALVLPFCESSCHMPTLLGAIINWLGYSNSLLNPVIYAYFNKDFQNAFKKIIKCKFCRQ
Particulars: HeLa.

The target of assay [5] is T3, 5-hydroxytryptamine receptor 1A (Homo sapiens). Particulars: HeLa. The source holds these as a separate data set.
The target of assay [6] is T4, Alpha-1B adrenergic receptor (Homo sapiens, UniProt P35368).
T4 sequence (P35368 whole entry): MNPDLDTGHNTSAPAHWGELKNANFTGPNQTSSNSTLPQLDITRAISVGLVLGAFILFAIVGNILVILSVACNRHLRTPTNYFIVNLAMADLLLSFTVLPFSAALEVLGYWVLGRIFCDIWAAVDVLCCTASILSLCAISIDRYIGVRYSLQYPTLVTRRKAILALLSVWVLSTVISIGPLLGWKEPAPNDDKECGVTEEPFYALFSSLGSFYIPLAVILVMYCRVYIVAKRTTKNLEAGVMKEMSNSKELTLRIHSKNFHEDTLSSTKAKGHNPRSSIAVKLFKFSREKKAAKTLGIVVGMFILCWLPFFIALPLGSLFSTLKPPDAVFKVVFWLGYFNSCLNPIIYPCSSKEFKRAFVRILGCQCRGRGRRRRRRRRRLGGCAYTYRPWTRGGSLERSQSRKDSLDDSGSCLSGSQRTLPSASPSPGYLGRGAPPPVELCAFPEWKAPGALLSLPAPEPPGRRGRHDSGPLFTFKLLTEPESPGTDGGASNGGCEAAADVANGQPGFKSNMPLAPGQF
The experiment in a line: Displacement of [3H]prazosin from human cloned Alpha-1B adrenergic receptor. The method, boiled down:
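CHO cells stably transfected with each human α1 subtype; 30 μg membrane protein in 50 mM Tris-HCl pH 7.4 with 0.1–0.4 nM [3H]prazosin, 30 min at 25 °C. Competitors 1 pM–10 μM. Nonspecific binding defined with 10 μM phentolamine. Filtration, scintillation counting. Ki by Cheng–Prusoff; 2–3 experiments in triplicate.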

Each structure is given as a SMILES string.

Chain of D(2) dopamine receptor (P61169 whole entry): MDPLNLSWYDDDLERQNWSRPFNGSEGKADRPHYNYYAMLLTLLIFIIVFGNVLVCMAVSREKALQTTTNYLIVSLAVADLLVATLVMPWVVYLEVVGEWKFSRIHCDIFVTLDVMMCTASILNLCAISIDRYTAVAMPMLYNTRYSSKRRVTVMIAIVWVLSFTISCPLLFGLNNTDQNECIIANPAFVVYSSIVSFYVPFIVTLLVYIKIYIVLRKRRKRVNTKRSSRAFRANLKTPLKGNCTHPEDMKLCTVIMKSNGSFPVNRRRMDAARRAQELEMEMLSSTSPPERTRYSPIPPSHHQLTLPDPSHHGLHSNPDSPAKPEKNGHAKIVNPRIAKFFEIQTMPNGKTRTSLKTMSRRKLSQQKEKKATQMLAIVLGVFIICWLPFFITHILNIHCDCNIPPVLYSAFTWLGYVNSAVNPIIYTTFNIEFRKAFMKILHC

Regarding `COc1ccccc1N1CCN(CCN2C(=O)CC3(CCCC3)CC2=O)CC1` [BMY-7378], the pKb in assay [1] was found to be 7.55. The molecule also gave a Ki at D(2) dopamine receptor of 49 nM. Besides, the “Log Ki” value is given as -6.31 in assay [2] and -5.93 in assay [3]. The same molecule registered a pD2 in assay [4] of 9.27.
`NCCc1c[nH]c2ccc(C(N)=O)cc12` displayed a pD2 in assay [5] of 8.45.
Same read-out and setting: for `NCCc1c[nH]c2ccc(O)cc12` the value was 7.3.
`CCCN(CCC)C1CCc2cccc(O)c2C1` (stereo unspecified) [8-OH-DPAT] gave a Ki in assay [6] of more than 1000 nM. Further, the “Log Ki” value at D(2) dopamine receptor was less than -6; in assay [2], less than -6; in assay [3] it was -6.08.

As usually defined, the pKb is −log10 of the Kb, conventionally taken in molar units. One may read the Ki as a dissociation constant, usually derived from enzyme kinetics or from competition with a known ligand. A lower Ki goes with higher affinity.
